# Test results reported in ChEMBL document CHEMBL1132110, “Design and fast synthesis of C-terminal duplicated potent C(2)-symmetric P1/P1'-modified HIV-1 protease inhibitors” (J Med Chem, 1999).
# Assays:
# MT4 [1] = test: The anti-HIV activity in the presence of MT-4 cells infected mutants HIV-1:M46I,V82F,[…]; assay type: functional; details: Homo sapiens, read-out: ED50 (the source's name)
# Outline: (§1)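 MT4 cells (2 × 10⁴/well) infected with ritonavir-selected mutant HIV-1 (10–50 TCID₅₀/well). Mutants came from passaging cell-free virus under stepwise-increased ritonavir, then one passage without drug; protease gene sequenced. Compounds from 10 mg/mL DMSO stocks diluted in medium. Viability read by XTT after 6 days; ED50 taken as 50% dose.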
# MT4 [2] = test: The anti-HIV activity in the presence of human serum(hs) performed in MT-4 cells iwith AB+ serum.; assay type: functional; details: read-out: ED50 (the source's name)
# Outline: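 MT4 cells infected with HIV-1 IIIB; compounds diluted in human AB+ serum and added after 1 h virus adsorption, final medium 50% human serum plus 10% fetal calf serum. Viral replication measured after 6 days as HIV p24 antigen; ED50 derived.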
# MT4 [3] = test: The anti-HIV activity was evaluated in MT-4 cells using colorimetric XTT assay. MT-4 cells were infected with HIV-1,IIb (in vitro); assay type: functional; details: Homo sapiens, read-out: ED50 (the source's name)
# Outline: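 MT4 cells (2 × 10⁴ per well) infected with HIV-1 IIIB at 10–50 TCID50/well. Compounds came from 10 mg/mL DMSO stocks, diluted in medium and added to the cells. Viability was read by XTT after 6 days to monitor the cytopathic effect, and the 50% effective dose (ED50) was determined.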
# MT4 [4] = test: The anti-HIV activity in the presence of MT-4 cells infected mutants HIV-1:V32I,M46I,V82A.; assay type: functional; details: Homo sapiens, read-out: ED50 (the source's name); outline: as §1
# MT4 [5] = test: The anti-HIV activity in the presence of human serum(hs) performed in MT-4 cells with AB+ serum.; assay type: functional; details: read-out: ED50 (the source's name)
# Outline: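 MT4 cells infected with HIV-1 IIIB. Compounds diluted in human AB+ serum were added after 1 h of virus adsorption. Final medium held 50% human serum plus 10% fetal calf serum. Viral replication was read after 6 days as HIV p24 antigen, and the ED50 was derived.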
# [6] = target: Human immunodeficiency virus type 1 protease (Human immunodeficiency virus 1, UniProt Q72874); test: Inhibitory activity against HIV-1 protease expressed in Escherichia coli
Compound,EC50 (MT4 [1]),EC50 (MT4 [2]),EC50 (MT4 [3]),EC50 (MT4 [4]),EC50 (MT4 [5]),Ki [6]
CNC(=O)[C@@H](NC(=O)[C@H](OCc1ccccc1)[C@H](O)[C@@H](O)[C@@H](OCc1ccccc1)C(=O)N[C@H](C(=O)NC)C(C)C)C(C)C,20000 nM,20000 nM,1500 nM,–,–,–
CNC(=O)[C@@H](NC(=O)[C@H](OCc1ccc(-c2cccnc2)cc1)[C@H](O)[C@@H](O)[C@@H](OCc1ccc(-c2cccnc2)cc1)C(=O)N[C@H](C(=O)NC)C(C)C)C(C)C,> 3000 nM,–,2500 nM,> 3000 nM,20000 nM,0.3 nM
CNC(=O)[C@@H](NC(=O)[C@H](OCc1ccc(Br)cc1)[C@H](O)[C@@H](O)[C@@H](OCc1ccc(Br)cc1)C(=O)N[C@H](C(=O)NC)C(C)C)C(C)C,1000 nM,–,800 nM,1200 nM,2100 nM,0.3 nM
CNC(=O)[C@@H](NC(=O)[C@H](OCc1ccc(-c2ccccc2)cc1)[C@H](O)[C@@H](O)[C@@H](OCc1ccc(-c2ccccc2)cc1)C(=O)N[C@H](C(=O)NC)C(C)C)C(C)C,700 nM,–,40 nM,400 nM,800 nM,0.7 nM
CNC(=O)[C@@H](NC(=O)[C@H](OCc1ccc(/C=C/C(=O)OC)cc1)[C@H](O)[C@@H](O)[C@@H](OCc1ccc(/C=C/C(=O)OC)cc1)C(=O)N[C@H](C(=O)NC)C(C)C)C(C)C,–,–,800 nM,–,5700 nM,0.09 nM
CNC(=O)[C@@H](NC(=O)[C@H](OCc1ccc(-c2ccsc2)cc1)[C@H](O)[C@@H](O)[C@@H](OCc1ccc(-c2ccsc2)cc1)C(=O)N[C@H](C(=O)NC)C(C)C)C(C)C,200 nM,–,40 nM,300 nM,800 nM,–
CNC(=O)[C@@H](NC(=O)[C@H](OCc1ccc(-c2ccccn2)cc1)[C@H](O)[C@@H](O)[C@@H](OCc1ccc(-c2ccccn2)cc1)C(=O)N[C@H](C(=O)NC)C(C)C)C(C)C,–,–,800 nM,–,3600 nM,0.6 nM
CNC(=O)[C@@H](NC(=O)[C@H](OCc1ccc(-c2cccc([N+](=O)[O-])c2)cc1)[C@H](O)[C@@H](O)[C@@H](OCc1ccc(-c2cccc([N+](=O)[O-])c2)cc1)C(=O)N[C@H](C(=O)NC)C(C)C)C(C)C,40 nM,–,50 nM,1100 nM,1100 nM,1.4 nM
CNC(=O)[C@@H](NC(=O)[C@H](OCc1ccc(-c2cccs2)cc1)[C@H](O)[C@@H](O)[C@@H](OCc1ccc(-c2cccs2)cc1)C(=O)N[C@H](C(=O)NC)C(C)C)C(C)C,200 nM,–,40 nM,300 nM,1000 nM,1.2 nM
CNC(=O)[C@@H](NC(=O)[C@H](OCc1ccc(C2=C(O)C(=O)CCC2)cc1)[C@H](O)[C@@H](O)[C@@H](OCc1ccc(C2=C(O)C(=O)CCC2)cc1)C(=O)N[C@H](C(=O)NC)C(C)C)C(C)C,–,–,3700 nM,–,20000 nM,0.3 nM
CNC(=O)[C@@H](NC(=O)[C@H](OCc1ccc(-c2nccs2)cc1)[C@H](O)[C@@H](O)[C@@H](OCc1ccc(-c2nccs2)cc1)C(=O)N[C@H](C(=O)NC)C(C)C)C(C)C,> 3000 nM,–,300 nM,> 3000 nM,400 nM,0.6 nM
CNC(=O)[C@@H](NC(=O)[C@H](OCc1ccc(CCc2ccccc2)cc1)[C@H](O)[C@@H](O)[C@@H](OCc1ccc(CCc2ccccc2)cc1)C(=O)N[C@H](C(=O)NC)C(C)C)C(C)C,–,–,2100 nM,–,–,3.8 nM
